Only some compounds are listed: those with a hit (about 9.8% of all), similar ones and a draw of the others.
PMI activator = activators of human phosphomannose isomerase. purified human PMI, coupled resazurin fluorescence, 20 min; active compounds read high; 1 = vehicle control, 0 substrate-free wells. activation factor at 20 µM. 0.005% of 190,000 active;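 active means activation factor of 2 or more at 20 µM, relative to plate controls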
Target sequence (P34949 whole entry, looked up): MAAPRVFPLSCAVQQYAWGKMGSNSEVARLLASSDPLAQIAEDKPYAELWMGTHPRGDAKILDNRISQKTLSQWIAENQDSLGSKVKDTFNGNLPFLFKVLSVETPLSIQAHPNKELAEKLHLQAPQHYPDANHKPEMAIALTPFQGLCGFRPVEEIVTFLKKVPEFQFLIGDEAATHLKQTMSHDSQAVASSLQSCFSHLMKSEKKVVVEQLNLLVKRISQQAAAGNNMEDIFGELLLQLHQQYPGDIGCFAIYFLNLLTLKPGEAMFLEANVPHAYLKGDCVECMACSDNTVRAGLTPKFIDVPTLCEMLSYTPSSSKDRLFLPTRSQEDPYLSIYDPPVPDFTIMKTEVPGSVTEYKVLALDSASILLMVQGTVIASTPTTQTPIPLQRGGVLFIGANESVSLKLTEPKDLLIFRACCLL
PMI act satM6P = PMI (human) activation, high substrate; coupled PMI enzyme assay, resazurin fluorescence, 20 min; active compounds read high; 1 = untreated enzyme, 0 = substrate-free blank; activation factor at 20 µM; P34949; 0.34% of 190,000 active; AID 1216;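 active means activation factor of 2 or more at 20 µM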
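Test system: human phosphomannose isomerase with PGI, G6PDH, diaphorase coupling enzymes / Doses: 20 µM compound, 1% DMSO / Times: enzyme reaction with compound 20 min at room temperature / Measured by: Diaphorase-driven resazurin-to-resorufin fluorescence, excitation 544, emission 590 nm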
m-calpain inh = blocks pig calpain II enzyme activity; purified calpain II, fluorogenic peptide substrate, 30 min; inhibition, % at 16 µM; 0.37% of 220,000 active; AID 1236;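 active means inhibition above about 50%, limit read from the data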
Rad51 HR inh = Rad51 (human) homologous recombination inhibition; inhibition, % at 10 µM; hRad51 DNA strand exchange, fluorescence dequenching; 0.085% of 200,000 active;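 active means inhibition above 40% at the single screening dose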;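 further: 0% = DMSO control wells and 100% = blanks with heterologous ssDNA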
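Read-out basis: percent inhibition relative to plate controls and blanks / Assay system: human Rad51 nucleoprotein filaments preassembled on unlabelled ssDNA / Timing: filaments 15 min 37 °C, then compound 30 min / Control set: per-plate controls and blanks / Technique: fluorescence dequenching at 485/520 nm / Compound: 10 µM final, single point / Also added: Fluorescein- and BHQ1-tagged 47-mer duplex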
Lmaj promast = inhibitors of Leishmania major promastigote growth. Leishmania major promastigotes, resazurin fluorescence viability. inhibition, % at 10 µM. 9% of 200,000 active; in the data active means inhibition above about 50%;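 further: promastigotes grown with compound for 44 hours at 28 °C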
WT yeast gro inh = growth inhibition of WT yeast, mitochondrial fusion screen; mitochondrial fusion phenotypic screen, WT strain; inhibition, % at 10 µM; 2.1% of 190,000 active; AID 1362; in the data active means inhibition above about 58%; tested in S. cerevisiae
An asterisk follows results filed as active; i = inactive; / = no result shown.

SMILES	PMI activator	PMI act satM6P	m-calpain inh	Rad51 HR inh	Lmaj promast	WT yeast gro inh
O=[N+]([O-])c1ccccc1OCCCNCc1ccccc1	1.2	1.2	19	6	98*	4
COc1ccccc1C1CC(c2ccccc2)=NN1C(=S)Nc1ccccc1 (stereo not drawn)	1	1	-75	-2	79*	14
Cc1ccc(-c2cc3nc(-c4ccccc4)cc(N4CCC5(CC4)OCCO5)n3n2)cc1	0.9	0.9	-90	-19	56*	54
CCN(CC1COc2ccccc2O1)C(=S)NC1CC2CCC1C2 (stereo not drawn)	0.9	0.9	25	/	29	67*
CCOC(=O)C1CCN(C(=O)CN(Cc2ccccc2)S(C)(=O)=O)CC1	0.9	0.9	-19	-2	-2	-10
Cc1ccccc1NC(=S)NC(C)CCc1ccccc1 (stereo not drawn)	0.9	0.9	20	-1	62*	68*
COc1ccccc1NC(=O)c1cc2n(n1)C(C(F)(F)F)CC(c1ccc3c(c1)OCO3)N2 (stereo not drawn)	0.7	0.7	-97	1	62*	4
S=C(NCCc1ccccc1)N/N=C/c1c(Cl)cccc1Cl	0.9	1	-2	1	-8	6
Cc1ccc(N(CC(=O)NCCSCc2ccco2)S(=O)(=O)c2ccc(C)cc2)cc1	0.9	0.9	14	3	11	24
CC(C)c1ccc2[nH]c(O)c(N=NC(=O)c3cccc(S(=O)(=O)Nc4ccc(Cl)cc4)c3)c2c1	1	1	5	-29	0	-3
C/C(=N\Nc1ccc(Cl)c(C(=O)O)c1)c1ccc[nH]1	/	/	22	-2	/	/
Cc1ccc(NC(=O)C2Cc3ccccc3CN2C(=O)c2ccccc2)cc1Cl (stereo not drawn)	0.8	0.9	4	/	7	23
COc1ccccc1CN1CCNC(=O)C1CC(=O)N(C)Cc1ccon1 (stereo not drawn)	0.9	0.8	14	-13	-2	1
C/C(=N/N=C/c1ccc(N(C)C)cc1)c1ccccc1	1.1	1.1	18	2	80*	-2
Cc1cccc(N/C(N)=N/c2nc(C)cc(=O)[nH]2)c1	1.1	1	4	-7	0	-2
CN(C(=O)/C(N=Nc1cccc(C(F)(F)F)c1)=C(\O)C(F)(F)F)c1ccccc1	0.8	0.8	-56	-2	0	70*
COc1cccc(Nc2nc(-c3ccc(O)cc3)cs2)c1	0.8	0.6	26	-18	19	8
CC1(C)Cc2c(cnn2-c2ccccc2)C(=O)/C1=N\NC(=O)c1ccccc1O	0.9	1.1	1	11	-4	17
COc1cccc2cc(C(C)N(CCCN3CCOCC3)C(=S)Nc3cc(C)cc(C)c3)oc12 (stereo not drawn)	0.9	1	6	10	13	19
O=C(NCc1ccc(F)cc1)c1cc2n(n1)C(C(F)(F)F)CC(C1CC1)N2 (stereo not drawn)	1	1	66*	2	3	11
Cc1cc(C(=O)COC(=O)c2ccc([N+](=O)[O-])o2)c(C)n1CC1CCCO1 (stereo not drawn)	1.1	1	-15	-30	82*	43
COc1ccc(C(=O)C2CCCN(Cc3sc(N4CCCC4)nc3Cl)C2)c(OC)c1 (stereo not drawn)	0.8	0.8	-4	17	99*	5
CCOc1ccc(C2c3[nH]c4ccccc4c3CCN2C(=O)Cn2cncn2)cc1 (stereo not drawn)	0.8	1	-60	-1	10	-1
O=C(O)c1cc([N+](=O)[O-])ccc1NCCc1ccccc1	/	/	7	5	/	/
Cc1ccc(S(=O)(=O)NCc2ccco2)c(C)c1C	1	0.9	7	18	-9	74*
SMILES	PMI activator	PMI act satM6P	m-calpain inh	Rad51 HR inh	Lmaj promast	WT yeast gro inh
Cc1nc2ccccc2c2oc(C(=O)Nc3ccc(C(C)C)cc3)cc12	0.8	0.9	-198	29	36	61*
O=c1c2c(nc(NCCO)n1CC1CCCCC1)-c1ccccc1CC21CCCC1	0.8	0.8	-304	9	91*	69*
C=CCc1cccc2cc(C(=O)Nc3ccccc3C(=O)O)c(=O)oc12	0.9	1.1	-22	/	-5	2
CCOC(=O)C1C(c2cccc(F)c2)NC(=S)NC1(O)C(F)(F)F (stereo not drawn)	1.2	1.3	-21	11	-4	-8
Cc1cc(C)n(-c2nc(C)nc(NCc3ccccc3)n2)n1	0.9	0.9	-4	-3	59*	41
CCOC(=O)c1sc(NC(=O)C(CC)Sc2nnc3c4ccccc4n(C(C)C)c3n2)nc1C (stereo not drawn)	0.9	0.9	-109	-3	72*	10
Clc1ccccc1CN(Cc1ccco1)Cc1nnnn1C1CCCC1	1.1	1.1	42	-7	35	31
Cc1cccc(-n2cnc3cc(C(=O)N4CCc5ccccc54)ccc32)c1	0.9	1	44	6	-2	20
Cc1ccc(S(=O)(=O)Oc2ccc(/C=C(/NC(=O)c3ccccc3)C(=O)NC(C)C(=O)O)cc2)cc1 (stereo not drawn)	1	1	-7	/	-2	10
CC1CCc2c(sc(NC(=O)COC(=O)c3ccc(O)cc3)c2C#N)C1 (stereo not drawn)	1	0.9	-104	-6	-5	97*
COc1ccc(OC)c(NS(=O)(=O)c2ccc(NC(=O)c3ccc(NS(C)(=O)=O)cc3)cc2)c1	1	1	5	18	-3	-1
CC(=O)c1ccc(NC(=O)c2ccc(S(=O)(=O)N3CCCC3)cc2)cc1	1	1	0	-4	98*	-28
O=c1[nH]cc(N(CCO)CCO)c(=O)[nH]1	/	/	-4	/	/	/
Cc1ccc(NS(=O)(=O)c2cccc(C(=O)Nc3cc(C)on3)c2)cc1	1.1	1.2	-4	/	91*	10
O=C(CCCN1C(=O)c2cccc3cccc(c23)C1=O)N1CCN(c2ccccc2)CC1	1.1	1.2	-5	-11	43	1
CCn1c(=O)cc(SCC(=O)Nc2cccc(C)n2)c2ccccc21	0.9	0.9	-13	14	1	11
CCN(CC)CCNC(=O)c1cc2cc(Br)ccc2s1	1.1	1.1	-6	3	96*	4
Cc1cc(C)cc(NC(=O)N2CCN(S(C)(=O)=O)CC2)c1	1	1	5	2	0	10
Cc1cc(C)nc(SCc2ccc(C(=O)N/N=C/c3ccncc3)cc2)n1	1	1	-28	12	2	10
Cc1cc(C)n2nc(C(=O)Nc3ccc(S(=O)(=O)N(C)C)cc3)nc2n1	/	/	0	-2	/	/
O=C(CSc1nnc(COc2ccccc2F)n1-c1ccccc1)NC1CCS(=O)(=O)C1 (stereo not drawn)	1	1	10	6	70*	-4
COc1ccc(Cn2nnnc2C(c2ccccc2)N2CCN(C3CCCC3)CC2)cc1 (stereo not drawn)	1	1.1	3	-6	-5	4
COc1ccc(N2C(=O)N(Cc3ccc(C)cc3)c3ccccc3S2(=O)=O)cc1	1	1	50*	4	5	5
O=C(NCCCc1ccccc1)Nc1cccc(Cl)c1	0.8	0.9	37	-6	6	77*
CC(=O)Nc1ccc(CN2CCCCCCC2)cc1	1	1.1	18	-5	-6	-20
